CHRM5 agonist – human M5 muscarinic receptor agonists, primary screen, CHO-K1 cells, Fluo-8 calcium fluorescence; Muscarinic acetylcholine receptor M5 (Homo sapiens), P08912; CHO-K1 hM5 cells; 0% DMSO wells, 100% maximal acetylcholine response; activation, % at 3 µM; actives 0.19% (n = 360,000); AID 624037, 2012;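 active = activation above the run's mean over test compounds plus 3 SD, cut at about 23% in these data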;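 also: signal is peak over basal fluorescence ratio across the kinetic read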
M5 PAM – human M5 muscarinic receptor positive allosteric modulators, primary screen, CHO-K1 cells, Fluo-8 calcium fluorescence. activation, % at 3 µM. CHO-K1 hM5, ACh EC20 PAM; 0% = ACh EC20, 100% = ACh EC100. Muscarinic acetylcholine receptor M5 (Homo sapiens), P08912. AID 624038, 2012. actives 0.3% (n = 360,000);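 active = activation above the run cutoff, the mean activation of all test compounds plus 3 SD, cut at about 18% in these data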
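System – CHO-K1 hM5 cells · Compound – 3 µM, single dose · Incubation – compound preincubation 140 s before EC20 acetylcholine addition · Technique – Fluo-8 calcium fluorescence · Measure – Max/basal fluorescence ratio as % of EC20–EC100 ACh window · Benchmarks – low control EC20 acetylcholine (0%), high control EC100 acetylcholine (100%) · Replication – singlicate, one well per test compound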
M5 antag – human M5 muscarinic receptor antagonists, primary screen, CHO cells, Fluo-8 calcium fluorescence; Muscarinic acetylcholine receptor M5 (Homo sapiens), P08912; CHO-hM5 cells, ACh EC80; inhibition, % at 3 µM; actives 0.59% (n = 360,000); AID 624040, 2012;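 active = inhibition above a per-plate cutoff, the mean of that plate's test compounds plus 3 SD, cut at about 27% in these data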
M4 ag – human M4 muscarinic receptor agonists, primary screen, CHO-K1 cells, Fluo-8 calcium fluorescence; CHO-K1 hM4/Gqi5; vehicle 0%, full acetylcholine response 100%; activation, % at 3 µM; actives 0.14% (n = 360,000); AID 624127, 2012;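 active = activation above the run mean over all test wells plus 3 SD, cut at about 32% in these data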;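 also: peak over basal fluorescence ratio per well then scaled between controls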
Target sequence (P08173 whole entry, looked up): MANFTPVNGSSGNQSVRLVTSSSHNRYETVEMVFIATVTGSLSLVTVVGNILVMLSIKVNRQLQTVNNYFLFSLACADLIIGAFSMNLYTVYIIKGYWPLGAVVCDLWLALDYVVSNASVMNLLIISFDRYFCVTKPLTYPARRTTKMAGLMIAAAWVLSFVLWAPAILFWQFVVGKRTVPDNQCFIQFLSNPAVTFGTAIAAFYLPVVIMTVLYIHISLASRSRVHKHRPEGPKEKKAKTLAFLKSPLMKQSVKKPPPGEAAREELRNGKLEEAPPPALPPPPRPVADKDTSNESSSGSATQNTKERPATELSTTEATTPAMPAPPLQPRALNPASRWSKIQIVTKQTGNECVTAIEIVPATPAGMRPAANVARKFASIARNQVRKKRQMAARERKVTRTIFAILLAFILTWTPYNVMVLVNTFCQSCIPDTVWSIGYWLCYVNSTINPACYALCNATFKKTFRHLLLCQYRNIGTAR
M4 antag – human M4 muscarinic receptor antagonists, primary screen, CHO cells, Fluo-8 calcium fluorescence. Muscarinic acetylcholine receptor M4 (Homo sapiens), P08173. CHO-hM4 cells, ACh EC80. inhibition, % at 3 µM. actives 0.73% (n = 360,000). AID 624125, 2012;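 active = inhibition above its plate's cutoff, the mean inhibition of sample wells plus 3 SD, cut at about 27% in these data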
M4 PAM – human M4 muscarinic receptor positive allosteric modulators, primary screen, CHO-K1 cells, Fluo-8 calcium fluorescence | activation, % at 3 µM | AID 624126, 2012 | actives 0.4% (n = 360,000) | CHO-K1 hM4/Gqi5, ACh EC20; 0% = ACh EC20, 100% = maximal ACh;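 active = activation above its plate's cutoff, the mean activation of sample wells plus 3 SD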
Large screens that a line does not name were inactive. In the library only some 1.8% were active in any assay of this set; here they are far more common.

Cc1ccccc1NC(=O)c1ccc(Cl)c(NC(=O)c2ccncc2)c1	none
CN(CC(=O)Nc1cccc(Cl)c1)S(=O)(=O)/C=C/c1ccccc1	none
CCCC(=O)N(C1CC(C)C(C#N)(C#N)C1(C#N)C#N)N(C)C (centres undefined)	M4 antag 47
COc1cccc(NC(=S)NC(=O)Cc2ccc(Cl)cc2)c1	CHRM5 agonist 36.2
Cc1nn(-c2cc(C(F)(F)F)ccc2Cl)c2nc(C(Cl)(Cl)Cl)[nH]c(=O)c12	M5 PAM 19.4
CCC(C(=O)Nc1ccc(C)cc1)c1ccccc1 (centres undefined)	none
Cc1cc(-c2csc(NC(=O)c3ccc(C#N)cc3)n2)c(C)n1Cc1ccco1	M4 PAM 24.7
COc1ccc(-n2ncc3c(N4CCC(C)CC4)ncnc32)cc1	none
CC(OC(=O)CCCN=C1NS(=O)(=O)c2ccccc21)C(=O)c1ccccc1 (centres undefined)	CHRM5 agonist 26
CC(=O)OCCN(C)c1cc(SC(C)C)c2nonc2c1[N+](=O)[O-]	none
C=CCc1c(C)[nH]c2c(OC)cccc2c1=S	none
CC(C)(C)C(=O)C(C(c1ccccc1)N1CCOCC1)N1CCOCC1 (centres undefined)	none
Fc1ccccc1COc1cccc(/C=N/n2cnnc2)c1	none
CC(=O)OCCCCCCCCCCC[N+]1(C)CCCCC1	M4 antag 55.9
CC1(C)C2CCC(CN=C(N)CSS(=O)(=O)O)C1C2 (centres undefined)	none
Cc1c(C)n(C)c2ccc(C(=O)NCCc3ccco3)cc12	none
O=C(CN1CCCCCC1)NN(Cc1ccccc1)c1ccccc1	M4 antag 29.3
O=C(N/N=C/c1ccc(N2CCOCC2)c([N+](=O)[O-])c1)c1ccc(F)cc1	none
COc1ccc(C(=O)/C=C/c2ccc(N(C)C)cc2)c(OC)c1	CHRM5 agonist 146, M5 antag 52, M4 ag 114, M4 antag 36
CC(C)C[C@H]1CN=C(Nc2ccccc2)N1CCc1ccc(F)cc1	CHRM5 agonist 64, M4 ag 115, M4 antag 47
NC(=O)N/N=C/c1c(F)cccc1F	M4 PAM 23
CS(=O)(=O)c1ccc(NS(=O)(=O)c2ccc(Cl)c(C(=O)NCc3ccco3)c2)cc1	M4 PAM 23.5
N#C/C(=C/c1ccc(N2CCCCCC2)o1)c1ccc(Cl)cc1	M4 antag 27
CC(C)C(C)NC(=O)CN1C(=O)NC2(CCc3ccccc32)C1=O (centres undefined)	M4 PAM 14
COc1cc(/C=C/C(=O)OCC(=O)Nc2ccc([N+](=O)[O-])cc2)ccc1O	CHRM5 agonist 38.1, M4 ag 39.0
COc1ccc(C(CNC(=O)c2cccc(NS(=O)(=O)c3ccccc3)c2)N(C)C)cc1 (centres undefined)	M4 antag 30.6
CN(C)c1ccc(CC(=O)N2CCCC(c3cc(C(=O)Nc4ccc(F)c(Cl)c4)no3)C2)cc1 (centres undefined)	M4 antag 28
O=C(NCC(c1cccs1)N1CCOCC1)c1ccccc1NS(=O)(=O)c1cccc([N+](=O)[O-])c1 (centres undefined)	none
O=C1OC(C(=O)Nc2ccccc2)Cc2ccccc21 (centres undefined)	none
O=C(OCC(=O)c1c[nH]c2ccccc12)c1ccc(F)c(S(=O)(=O)N2CCOCC2)c1	none
CCCS(=O)(=O)NC(=O)C1(C)CCCN(C(=O)c2cc(C)n(C(C)(C)C)n2)C1 (centres undefined)	none
Cc1cc(C)n(-c2nc(NC(C)(C)C)nc(NC(C)(C)C)n2)n1	none
S=C(NCCC(c1ccccc1)c1ccccc1)Nc1ccc(Cl)cc1	M5 antag 33.2
Cc1ccc(NS(=O)(=O)c2ccc(C(=O)N3CCC3)cc2)cc1	none
C=CCC[C@H](Cc1ccc(F)cc1)C(=O)OC[C@H](Cc1c[nH]c2ccccc12)NC(=O)[C@H](CC=C)CC(=O)NCCO	M4 antag 29.7
Cc1ccc(Cl)cc1NC(=S)N(CCCN1CCOCC1)Cc1ccco1	none
Nc1c(-c2ccc(Cl)cc2)cnn1-c1cccc([N+](=O)[O-])c1	M5 antag 33
Cc1[nH]c(=O)sc1C(=O)NCc1ccc([N+](=O)[O-])cc1	none
COc1cc(-c2nc3ccccn3c2NCc2ccccc2)ccc1SC1CCCCC1	M4 antag 27
N#Cc1c(Cc2cccc3ccccc23)nn(CCO)c1N	M4 PAM 24.7
O=C(Cc1ccc(NC2=NC3CS(=O)(=O)CC3S2)cc1)NCc1ccccc1 (centres undefined)	none
CN(C)c1ccc(S(=O)(=O)N2CCCCC2)cc1NC(=O)CCNC(=O)c1ccccc1Cl	none
Cc1c(NC(=S)NC(=O)CC(C)C)c(=O)n(-c2ccccc2)n1C	M4 antag 79
O=c1c2c(nc3nc(NCc4ccc(Cl)cc4)[nH]n13)CCC2	none
CNC(=S)NCc1ccc2[nH]c(C)cc2c1	M5 PAM 18.2
CCCCN1C(=O)N(c2ccc(Cl)cc2)C(C)(O)CC1(C)C (centres undefined)	none
Cc1cc(C)c(NC(=O)CCc2c(C)noc2C)c(C)c1	none
O=C(CN1CCCC1)N1c2ccccc2Sc2ccc(C(F)(F)F)cc21	M5 antag 99, M4 antag 95
CCN(CC)Cc1c(O)ccc2c(=O)c(-c3ccccc3OC)coc12	none
CC(Oc1ccc(F)cc1)C(=O)Nc1ccc(S(=O)(=O)NC2=NCCCCC2)cc1 (centres undefined)	none
CC(C)C(C)NC(=O)CN1C(=O)NC2(CCCc3ccccc32)C1=O (centres undefined)	none
NC(=O)c1ccc[n+]([C@H]2O[C@@H](COP(=O)([O-])OP(=O)(O)OC[C@H]3O[C@@H](n4cnc5c(N)ncnc54)[C@H](O)[C@@H]3O)[C@H](O)[C@@H]2O)c1	CHRM5 agonist 24.9, M4 ag 79.7
CN1CCN(C2=CC3=CC(=C(C#N)C#N)CCC3CC2)CC1 (centres undefined)	CHRM5 agonist 492, M5 antag 72, M4 ag 538, M4 antag 71
FC(F)(F)c1ccccc1Cc1c(-c2ccc(Cl)cc2)nc2ccc(Br)cn12	none
O=C(COc1ccc(C(=O)c2ccccc2)cc1)Nc1cccnc1	M5 antag 31.0
C[C@@H]1CN([C@@H](C)CO)C(=O)c2cc(Br)cnc2O[C@@H]1CN(C)C(=O)CN(C)C	none
COc1ccc(C(=O)N/C(=C\c2ccccc2)C(=O)N2CCOCC2)cc1	M4 PAM 19.3
Cc1ccc(C(=O)N/C(=C/c2cn(-c3ccccc3)nc2-c2ccccc2)C(=O)O)cc1	M5 PAM 20
CC1CCN(CCCCOc2ccc(Cl)cc2)CC1	none
O=[N+]([O-])c1ccccc1CCc1cnc(Cl)s1	none
O=C(O)CSCC(=O)N(Cc1ccccc1)c1nc(-c2ccccc2)c(-c2ccccc2)s1	none

Source: PubChem
